Measured values reported in the EternaBench riboswitch data.

Test system: MS2 coat protein
Assay: apparent Kd, MS2 coat protein; higher = weaker binding; RNA-MaP array
In short: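 Designed RNAs were produced on an Illumina sequencing chip by transcription of sequenced DNA templates. Binding to fluorescently labeled MS2 coat protein (1.5 nM to 3 μM) was measured at room temperature with or without input ligand. The apparent Kd is the median of per-cluster binding-curve fits. Designs were excluded when measured on fewer than 10 clusters.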

[1] = designed as: OFF switch for flavin mononucleotide, no ligand
[2] = ligand present: flavin mononucleotide, designed as: OFF switch for flavin mononucleotide
[3] = designed as: ON switch for flavin mononucleotide, no ligand
[4] = ligand present: flavin mononucleotide, designed as: ON switch for flavin mononucleotide
[5] = designed as: ON switch for tryptophan, no ligand
[6] = ligand present: tryptophan, designed as: ON switch for tryptophan
[7] = designed as: OFF switch for theophylline, no ligand
[8] = ligand present: theophylline, designed as: OFF switch for theophylline

Row | Sequence | apparent Kd [1] [nM] | apparent Kd [2] [nM] | apparent Kd [3] [nM] | apparent Kd [4] [nM] | other results
1 | ACGUAGUGCCGAGGAUAUGUAACAUGAGGAUCACCCAUGUUCUCUAACAGGUCGAUUUUAAGCACACAGAAGGCGGGUGUUGAU | 11.3 | 11.8 | – | – | –
2 | UACAAGUACUAGAAGGAUCGAACCGAAGGUGUGAUAGGAUAUAGAGACAUGAGGAUCACCCAUGUAGGAGUGCAGUCAUACAUU | 27.9 | 23.4 | – | – | –
3 | UUAUGUGACGAGGAUAUGAAAAGGAGUGGUGAAUCAGAAGGCGUAACAUGAGGAUCACCCAUGUCAGUGGGCCU | 49.6 | 71.3 | – | – | –
4 | GAGUACAGGGAGAAGGUGUAUUAAUACGCACGGCUGGUCACAUGAGGAUCACCCAUGUCGCAUAACAAGGAUAUCCGACUAAUC | 139 | 213 | – | – | –
5 | UCGGUACAUGAGGAUCACCCAUGUCGUCACAGAGCAGGAUAUUCAGGCUUCAGAGGUCGCGAAGAAGGGCUGGUGC | – | – | 11.9 | 9.02 | –
6 | GACGUCGCCUUAGGAUAUGCCCAUUACAUGAGGAUCACCCAUGUUUCUUAAAGAGGAUCCGCAUGGCAGAAGGAAGGUCUCCAC | 25.4 | 59.4 | – | – | –
7 | AAAUGGAUCGAAGGAUAUCCCCAGACAUGAGGAUCACCCAUGUGAGGGUACAGUUAUUGUUAUCAGGAGAAGGUCGCAUUCAAA | 10.3 | 9.5 | – | – | –
8 | AACAAAAGGAAGAAGGCAGUUAAACAUGAGGAUCACCCAUGUGGGACGCGGGAAAUCAACGAGACUGAGGAUAUUCAUUAAGAA | 9.84 | 20.9 | – | – | –
9 | UUAGAUCGUGUCAGGAUAUCGGACCGGCCCGCCUCCGAGAAGGGACAUGAGGAUCACCCAUGUCACGGUCCAUU | 7.73 | 7.84 | – | – | –
10 | CUCCUCGUAGGAUAUCGCACCGCGUACAUGAGGAUCACCCAUGUGAUUCUAUAGAUUAAGCGAGAAGGACGACAGG | 376 | 269 | – | – | –
11 | GAAUGGAAACUAGGAUAUCGGCAGGAGCGGGAGCGAGAAGGAGUUUACUCGGUAUACAUGAGGAUCACCCAUGUGGGUGUGCUG | 294 | 252 | – | – | –
12 | CACACCGAAGGAUAUACUACUGCUAUUUAGAGUGAGGGCGAACAUGAGGAUCACCCAUGUAGAAGGUCGAGAAA | 17.5 | 20.6 | – | – | –
13 | AUACCUAGUGAAGGAUAUCCAAAUAACUAUAGAGGAGAAGGACACAUUCUAACAUGAGGAUCACCCAUGUCCCGCCGUCUUACC | – | – | 14.4 | 11.9 | –
14 | UGACGUGGUAAGAAGGCAAGAGCAGGGCAGGAUUGAGGAUAUUACGGACAGACAUGAGGAUCACCCAUGUAGAGCCAUAACCGG | – | – | 8.55 | 7.89 | –
15 | CAUUAUCGCGUUAGGAUAUGAACAAGAAAUCGGCUACAGAAGGAACAUGAGGAUCACCCAUGUAUGAUCAAGAC | 13.1 | 10.7 | – | – | –
16 | ACAUGAGGAUCACCCAUGUGUCUCCUUUCCAUUACGAUCUUUAGAAGGGUCCGCAAACACUCUGGACAGGAUAUAAAGUAUGGC | 13.4 | 12.2 | – | – | –
17 | GGUGGGUCAGGAUAUCCCACACAAUUGCGAACGCGAUGCAGGGAGAAGGGACAUGAGGAUCACCCAUGUGGGAC | 54.4 | 64.9 | – | – | –
18 | CCGGGCGCUUAACAGGAUAUAGCAGUACAUACAUGAGGAUCACCCAUGUCUAUCUUGUAAUAAAGCUAGAAGGGUUCAUCCGAGGU | – | – | 14 | 9.84 | –
19 | GAAAAUACAUGAGGAUCACCCAUGUGGUGGCGUCAGAUUGGUUAGGAUAUCUUGGCGGGAUACUGAGAGAAGGAACUUUGAAGG | 181 | 136 | – | – | –
20 | AAACAUGAGGAUCACCCAUGUAGAAUAAUCAGACGUUUGAACAGAAGGUGAAAACAAAUAAAACUCAAGGAUAUGUAACUAAAA | – | – | 65.6 | 52.5 | –
21 | GUCAUUCUCAACAUGAGGAUCACCCAUGUCGGUUAUCUGGGCUAGGAUAUCACGAUGCCACUGCGUGAGAAGGAGCGUUCGAUA | 67.3 | 27.5 | – | – | –
22 | UGCCAACAUGAGGAUCACCCAUGUCAGGAUAUCCGGGAGCACUUCAGUAGAAUCCGCUGGAGAAGGGACAUAGG | 24.3 | 21.7 | – | – | –
23 | AUGUUCCGUUAGAAGGUGUUGAGUGGAGGCUCACAAGGAUAUAACUUCCUCGUCGAUGACAUGAGGAUCACCCAUGUAGCACAA | 50.3 | 38.1 | – | – | –
24 | CACUGACAUGAGGAUCACCCAUGUCUCCUGCUUGUAGGAUAUAGGUGGUCGCUGGACAGUCUAGAAGGACAUGUAA | – | – | 54.7 | 49.5 | –
25 | UUAGUAACCACAGGAUAUGCGGACGGGUGAAGGGCAGAAGGGUGGGAGUGCACAUGAGGAUCACCCAUGUAACACGCCAUAUUU | – | – | 17.7 | 8.65 | –
26 | AUCUACGUGGGUGAUACCAGCUGGUUAGUACACAUGAGGAUCACCCAUGUGCAGGCAGGCAGCCCUUGGCAGCACCGCAGUGGCU | – | – | – | – | apparent Kd (designed as: ON switch for theophylline, no ligand): 120 nM; apparent Kd (ligand present: theophylline, designed as: ON switch for theophylline): 35 nM
27 | ACAAUAAAUCAAGGAUAUGAACGAAGCAAGUGAUCAGAAGGUGAAAUAAACCCAUAAACUCCAACAUGAGGAUCACCCAUGUGA | – | – | 54 | 35.5 | –

Row | Sequence | apparent Kd [1] [nM] | apparent Kd [2] [nM] | apparent Kd [3] [nM] | apparent Kd [4] [nM] | other results
28 | UCUCACAUGAGGAUCACCCAUGUUAAGGCCCGAGGACCGGUACGGCCGCCACUCGUUGGAAGCCGGUAACGUACGAAUCUUCCGU | – | – | – | – | apparent Kd [5]: 17.9 nM; apparent Kd [6]: 24 nM
29 | GACCUCCUGCGAGCACAUGAGGAUCACCCAUGUAAGGACCUGAGAAGGCACCGUUAAGAUUGGAGUGAGGAUAUCAGGAUAUAG | 23.5 | 19.7 | – | – | –
30 | AGGCCAUCCAAGAAGGCUUACAACAUGAGGAUCACCCAUGUCACGGAGAUGUAUAACAUCUACUAAGAGGAUAUUGGGAGAGCU | – | – | 241 | 37.4 | –
31 | CAAUCUACCACCGGCCUACUGUACACUCGCCGAGGACCGGUACGGCCGCCACUCGACGUUCGACAUGAGGAUCACCCAUGUGGGU | – | – | – | – | apparent Kd (designed as: OFF switch for tryptophan, no ligand): 168 nM; apparent Kd (ligand present: tryptophan, designed as: OFF switch for tryptophan): 334 nM
32 | UGAGCAUCCCAGAAGGAUAUAUGGUCGUAAACAUGAGGAUCACCCAUGUUCCAUUUAGGACUCAAAUAGAAGGUCUCGGGCCAGAC | – | – | 13.6 | 11.7 | –
33 | UGGUUAACAUGACAUGAGGAUCACCCAUGUCUUGGAAUUACAAGAAGGAAGGACACAGGUAGACCUUAGGAUAUUGUGACUUGA | – | – | 24.6 | 11.6 | –
34 | ACAUACUUGGGAGGAUAUAUGUUCGUACGCUCGAUAGAAGGCCCAGAAGUAUAAGACAUGAGGAUCACCCAUGUGGCAAGCGUU | – | – | 11.4 | 8.78 | –
35 | CCACAGACAUGAGGAUCACCCAUGUAGUUGGGCGUGUCAUCUCAGGAUAUGGCAACGCUUAUGAGCCAGAAGGGAGAAGGUUAU | 13.4 | 12.8 | – | – | –
36 | GACAGCAUCCGAGGAUAUAUGUACGUAAUCAAACCACAUGAGGAUCACCCAUGUCCUCUAGGUUCAUAGAAGGCGGUUUAGCGU | 455 | 750 | – | – | –
37 | CAGGCAUGUAUAGGAUAUUGGGCUGGACGCGUUGUCGGUCGUUCCAACAUGAGGAUCACCCAUGUCAAGAAGGAUAUGCAUUCG | – | – | 38.8 | 27.3 | –
38 | ACUAGGGACCUGACAUGAGGAUCACCCAUGUUCUCGGAUCACAAGGAUAUCCGCACGUACCUGUGGGAGAAGGUGUCGUCCCAC | – | – | 26 | 21.8 | –
39 | AGGCCACAUGAGGAUCACCCAUGUAAGGAUAUUGGAGCAUGGAAACGCUGUGCGCAUGCAAGAAGGUACACGGA | 24.7 | 20.5 | – | – | –
40 | CCUUUUAUUAAUGAUACCAGCGUAUUAAGCAUCACCUUGGACAUGAGGAUCACCCAUGUACGCCCUUGGCAGCAUACCACUGGGU | – | – | – | – | apparent Kd [7]: 42.5 nM; apparent Kd [8]: 53.4 nM
41 | AAUAUUAUGUCGGCCGCCACUUCCCACAAGAGGUGCCUGCACCCACAUGAGGAUCACCCAUGUCGAAGGACCGGGACGCUCAAUU | – | – | – | – | apparent Kd [5]: 16.8 nM; apparent Kd [6]: 15.6 nM
42 | UCUCGGUAAGGAUAUAAAGCGACUCACAUGAGGAUCACCCAUGUUGUCGUCGUGGGCACAUUAGAAGGUACCAUUC | 7.06 | 6.3 | – | – | –
43 | CUCAGCGGGCUAGGAUAUGGCCUGUGGUUUAGGCCAGAAGGAGCUCACUAAGCACAUGAGGAUCACCCAUGUCUCAAUGCCUGA | – | – | 14.8 | 8.84 | –
44 | CCACCCGACAUGAGGAUCACCCAUGUAGAUGAUCCUGUACCAUAGGAUAUAGGCGUAAGAGAGAUCUAGAAGGAUGUACAACCC | 108 | 73.5 | – | – | –
45 | GCAUAACAUGAGGAUCACCCAUGUGAGGAUAUUCCCUCCGGCAAUUGCUCCCAAGAGGGAAGAAGGCACAGUGG | 146 | 66.1 | – | – | –
46 | GUCGGAGUGGAGAAGGCGCCAACGUAAGCGCGGCGAGGAUAUCCCUACCCUACAUGAGGAUCACCCAUGUCGACGAGAGUAUCG | – | – | 11.3 | 7.99 | –
47 | UACAUGAGGAUCACCCAUGUGGUCAGGUUAUCCCGGACGGGAAGAAGGAUAAGAGAGUAACAUUUAUAGGAUAUUCGCCUCAUU | – | – | 57.8 | 48.9 | –
48 | UCCUAGCGACAGAAGGUAGGCAAGAGACGCCCUCAACGACAUGAGGAUCACCCAUGUGGGACCACUAAGGAUAUGUAUGCCGAC | 84.6 | 66.5 | – | – | –
49 | ACACGUGACAAGGAUACCAGCCUGGCUAGUUCAAACCCUCACAUGAGGAUCACCCAUGUAGGCCCUUGGCAGCCUAUAGUCUAAG | – | – | – | – | apparent Kd [7]: 31.9 nM; apparent Kd [8]: 83.9 nM
50 | AGACGGUUACAGGAUAUGACUACUGCUAGAGCAUCAGAAGGGUAUACAUGAGGAUCACCCAUGUCUUCACGGCG | 10.1 | 9.62 | – | – | –
51 | AUGCACAUCUAGGAUACCAGCACCCUUAUGUCACUAGUUAACAUGAGGAUCACCCAUGUUUGCCCUUGGCAGCCUCAUUGACCAU | – | – | – | – | apparent Kd [7]: 68.5 nM; apparent Kd [8]: 172 nM
52 | GUAACGGGAAGCAGUGGCUUGACAUGAGGAUCACCCAUGUACAGAAGGGACGAUUACGUAAUGCGUCAGGAUAUGUGCCGUAGA | – | – | 48 | 28.1 | –
53 | AACUUUCCCUAGAAGGUCGUGUUACAACAUGAGGAUCACCCAUGUCGCCCUAGGGCUGCUGCCGCGAAGGAUAUAGGUCCGGAG | – | – | 5.77 | 5.32 | –
54 | AUACAAGCAAUGGAGGAUAUCGCAGAAAUCACAUGAGGAUCACCCAUGUCUUACCGUAUGUCGAGCGAGAAGGCCACGGUGCGAGU | – | – | 35.5 | 17.3 | –
